Reference: ChEMBL document CHEMBL1154881, “Synthesis and antimicrobial activities of novel 1,5-diaryl pyrazoles” (2010)
Converted amounts (≈) assume the structure as drawn.

Columns and labels:
[1] = system: Klebsiella pneumoniae; test: Antibacterial activity against Klebsiella pneumoniae after 24 hrs by broth dilution method; type: functional
[2] = system: Aspergillus fumigatus; test: Antifungal activity against Aspergillus fumigatus NCIM 902 after 3 to 4 days by serial plate dilution method; type: functional
How it was run: (§1)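 Sabouraud's agar (peptone 1 g, D-glucose 4 g, agar 2 g per 100 ml water, pH 5.7) plates were lawned with spore suspension (a loopful in 3 ml normal saline) and dried 1 h at 37 °C. Wells were punched and filled with compound in DMSO at 10–50 mg/ml, with a DMSO control. Plates in triplicate, 37 °C for 3–4 days.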

[3] = system: Trichophyton mentagrophytes; test: Antifungal activity against Trichophyton mentagrophytes after 3 to 4 days by serial plate dilution method; type: functional; how it was run: as §1
[4] = system: Staphylococcus aureus; test: Antibacterial activity against Staphylococcus aureus ATTC 25923 after 24 hrs by broth dilution method; type: functional; details: ATTC 25923, 24 h
[5] = system: Escherichia coli; test: Antibacterial activity against Escherichia coli ATTC 25922 after 24 hrs by broth dilution method; type: functional; details: ATTC 25922, 24 h
[6] = system: Aspergillus flavus; test: Antifungal activity against Aspergillus flavus NCIM 524 after 3 to 4 days by serial plate dilution method; type: functional; how it was run: as §1
[7] = system: Pseudomonas aeruginosa; test: Antibacterial activity against Pseudomonas aeruginosa ATTC 27853 after 24 hrs by disk diffusion method; type: functional
How it was run: (§2)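 Disc diffusion, each concentration tested in triplicate on nutrient agar seeded separately with fresh bacteria. Incubation 37 °C, 24 h. Solvent and growth controls included. Zones of inhibition recorded. The K. pneumoniae strain was recultured.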

[8] = system: Talaromyces marneffei; test: Antifungal activity against Penicillium marneffei after 3 to 4 days by serial plate dilution method; type: functional; how it was run: as §1
[9] = system: Klebsiella pneumoniae; test: Antibacterial activity against Klebsiella pneumoniae after 24 hrs by disk diffusion method; type: functional; how it was run: as §2
[10] = system: Staphylococcus aureus; test: Antibacterial activity against Staphylococcus aureus ATTC 25923 after 24 hrs by disk diffusion method; type: functional; how it was run: as §2
[11] = system: Escherichia coli; test: Antibacterial activity against Escherichia coli ATTC 25922 after 24 hrs by disk diffusion method; type: functional; how it was run: as §2
[12] = system: Trichophyton mentagrophytes; test: Antifungal activity against Trichophyton mentagrophytes at 10 to 50 ug/ml after 3 to 4 days; type: functional
[13] = system: Pseudomonas aeruginosa; test: Antibacterial activity against Pseudomonas aeruginosa ATTC 27853 after 24 hrs by broth dilution method; type: functional; details: ATTC 27853, 24 h
[14] = system: Klebsiella pneumoniae; test: Antibacterial activity against Klebsiella pneumoniae after 24 hrs by […]
[15] = system: Talaromyces marneffei; test: Antifungal activity against Penicillium marneffei at 10 to 50 ug/ml after 3 to 4 days; type: functional

Structure (SMILES) | MIC [1] | inhibition zone (IZ) [2] | inhibition zone (IZ) [3] | MIC [4] | MIC [5] | inhibition zone (IZ) [6] | inhibition zone (IZ) [7] | inhibition zone (IZ) [8] | inhibition zone (IZ) [9] | inhibition zone (IZ) [10] | inhibition zone (IZ) [11] | MIC [12] | MIC [13] | MIC [14] | MIC [15]
C#CCN1CCN(C(=O)c2cc(-c3ccc(Cl)cc3)n(-c3ccc(F)cc3)n2)CC1 | 50 µg/mL (≈ 118 µM) | 19 mm | <10 mm | 12.5 µg/mL (≈ 29.6 µM) | 50 µg/mL (≈ 118 µM) | <10 mm | <10 mm | 18 mm | 17 mm | 18 mm | 18 mm | – | – | – | –
CS(=O)(=O)OC1CCN(C(=O)c2cc(-c3ccc(Cl)cc3)n(-c3ccc(F)cc3)n2)CC1 | – | 25 mm | 28 mm | 12.5 µg/mL (≈ 26.2 µM) | 12.5 µg/mL (≈ 26.2 µM) | 31 mm | 21 mm | 29 mm | 23 mm | 26 mm | 28 mm | 12.5 µg/mL (≈ 26.2 µM) | 50 µg/mL (≈ 105 µM) | 12.5 µg/mL (≈ 26.2 µM) | 12.5 µg/mL (≈ 26.2 µM)
CCOC(=O)c1sc(-c2cc(-c3ccc(Cl)cc3)n(-c3ccc(F)cc3)n2)nc1C | 50 µg/mL (≈ 113 µM) | 18 mm | 20 mm | 12.5 µg/mL (≈ 28.3 µM) | 12.5 µg/mL (≈ 28.3 µM) | 22 mm | 19 mm | 19 mm | 19 mm | 16 mm | 18 mm | 12.5 µg/mL (≈ 28.3 µM) | – | – | 12.5 µg/mL (≈ 28.3 µM)
